Experimental data: ChEMBL document CHEMBL1152462, “Betulinic acid derivatives that target gp120 and inhibit multiple genetic subtypes of human immunodeficiency virus type 1” (Antimicrob Agents Chemother, 2008)
Activity calls are given as the source filed them. The rule behind the calls is not given here.

Legend:
[1] = test system: Human immunodeficiency virus 1; assay: Antiviral activity against HIV1 Du151.2 infected in human TZM-b1 cells assessed as inhibition of viral infection after 2 days postinfection by luciferase reporter gene assay; type: functional, organism-based; conditions: Human immunodeficiency virus 1, Du151.2, TZM-b1, 48 h
Procedure, shortened: (§1)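 Single-round infection of TZM-bl cells with 200 TCID50 of virus in the presence of varying compound concentrations, top concentration 15 µM. After 2 days, medium was removed and Bright-Glo reagent added to read luminescence. IC50 is the concentration giving 50% reduction in luciferase RLU relative to virus-control wells.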

[2] = Cytotoxicity against human TZM-bl cells at 15 uM after 2 days by trypan blue exclusion assay; type: cell-based; conditions: 48 h
[3] = test system: Human immunodeficiency virus 1; assay: Antiviral activity against HIV1 ZM214M.PL15 infected in human TZM-b1 cells assessed as inhibition of viral infection after 2 days postinfection by luciferase reporter gene assay; type: functional, organism-based; conditions: Human immunodeficiency virus 1, ZM214M.PL15, TZM-b1, 48 h; procedure, shortened: as §1
[4] = test system: Human immunodeficiency virus 1; assay: Antiviral activity against HIV1 SS1196.1 infected in human TZM-b1 cells assessed as inhibition of viral infection after 2 days postinfection by luciferase reporter gene assay; type: functional, organism-based; conditions: Human immunodeficiency virus 1, SS1196.1, TZM-b1, 48 h; procedure, shortened: as §1
[5] = test system: Human immunodeficiency virus 1; assay: Antiviral activity against HIV1 ZM109F.PB4 infected in human TZM-b1 cells assessed as inhibition of viral infection after 2 days postinfection by luciferase reporter gene assay; type: functional, organism-based; conditions: Human immunodeficiency virus 1, ZM109F.PB4, TZM-b1, 48 h; procedure, shortened: as §1
[6] = test system: Human immunodeficiency virus 1; assay: Antiviral activity against HIV1 WITO4160.33 infected in human TZM-b1 cells assessed as inhibition of viral infection after 2 days postinfection by luciferase reporter gene assay; type: functional, organism-based; conditions: Human immunodeficiency virus 1, WITO4160.33, TZM-b1, 48 h; procedure, shortened: as §1
[7] = test system: Human immunodeficiency virus 1; assay: Antiviral activity against HIV1 6535.3 infected in human TZM-b1 cells assessed as inhibition of viral infection after 2 days postinfection by luciferase reporter gene assay; type: functional, organism-based; conditions: Human immunodeficiency virus 1, 6535.3, TZM-b1, 48 h; procedure, shortened: as §1
[8] = test system: Human immunodeficiency virus 1; assay: Antiviral activity against HIV1 REJO4541.67 infected in human TZM-b1 cells assessed as inhibition of viral infection after 2 days postinfection by luciferase reporter gene assay; type: functional, organism-based; conditions: Human immunodeficiency virus 1, REJO4541.67, TZM-b1, 48 h; procedure, shortened: as §1
[9] = test system: Human immunodeficiency virus 1; assay: Antiviral activity against HIV1 5768.4 infected in human TZM-b1 cells assessed as inhibition of viral infection after 2 days postinfection by luciferase reporter gene assay; type: functional, organism-based; conditions: Human immunodeficiency virus 1, 5768.4, TZM-b1, 48 h; procedure, shortened: as §1
[10] = test system: Human immunodeficiency virus 1; assay: Antiviral activity against HIV1 TRO.11 infected in human TZM-b1 cells assessed as inhibition of viral infection after 2 days postinfection by luciferase reporter gene assay; type: functional, organism-based; conditions: Human immunodeficiency virus 1, TRO.11, TZM-b1, 48 h; procedure, shortened: as §1
[11] = test system: Human immunodeficiency virus 1; assay: Antiviral activity against HIV1 Q842.d12 infected in human TZM-b1 cells assessed as inhibition of viral infection after 2 days postinfection by luciferase reporter gene assay; type: functional, organism-based; conditions: Human immunodeficiency virus 1, Q842.d12, TZM-b1, 48 h; procedure, shortened: as §1
[12] = test system: Human immunodeficiency virus 1; assay: Antiviral activity against HIV1 QH0515.1 infected in human TZM-b1 cells assessed as inhibition of viral infection after 2 days postinfection by luciferase reporter gene assay; type: functional, organism-based; conditions: Human immunodeficiency virus 1, QH0515.1, TZM-b1, 48 h; procedure, shortened: as §1
[13] = test system: Human immunodeficiency virus 1; assay: Antiviral activity against HIV1 CAP244.2.00.D3 infected in human TZM-b1 cells assessed as inhibition of viral infection after 2 days postinfection by luciferase reporter gene assay; type: functional, organism-based; conditions: Human immunodeficiency virus 1, CAP244.2.00.D3, TZM-b1, 48 h; procedure, shortened: as §1
[14] = test system: Human immunodeficiency virus 1; assay: Antiviral activity against HIV1 Q259.d2.17 infected in human TZM-b1 cells assessed as inhibition of viral infection after 2 days postinfection by luciferase reporter gene assay; type: functional, organism-based; conditions: Human immunodeficiency virus 1, Q259.d2.17, TZM-b1, 48 h; procedure, shortened: as §1
[15] = test system: Human immunodeficiency virus 1; assay: Antiviral activity against HIV1 Q168.a2 infected in human TZM-b1 cells assessed as inhibition of viral infection after 2 days postinfection by luciferase reporter gene assay; type: functional, organism-based; conditions: Human immunodeficiency virus 1, Q168.a2, TZM-b1, 48 h; procedure, shortened: as §1
[16] = test system: Human immunodeficiency virus 1; assay: Antiviral activity against HIV1 Du422.1 infected in human TZM-b1 cells assessed as inhibition of viral infection after 2 days postinfection by luciferase reporter gene assay; type: functional, organism-based; conditions: Human immunodeficiency virus 1, Du422.1, TZM-b1, 48 h; procedure, shortened: as §1
[17] = test system: Human immunodeficiency virus 1; assay: Antiviral activity against HIV1 ZM55F.PB28a infected in human TZM-b1 cells assessed as inhibition of viral infection after 2 days postinfection by luciferase reporter gene assay; type: functional, organism-based; conditions: Human immunodeficiency virus 1, ZM55F.PB28a, TZM-b1, 48 h; procedure, shortened: as §1
[18] = test system: Human immunodeficiency virus 1; assay: Antiviral activity against HIV1 HXB2 infected in human TZM-b1 cells assessed as inhibition of viral infection after 2 days postinfection by luciferase reporter gene assay; type: functional, organism-based; conditions: Human immunodeficiency virus 1, HXB2, TZM-b1, 48 h; procedure, shortened: as §1
[19] = test system: Human immunodeficiency virus 1; assay: Antiviral activity against HIV1 CAP.2.00.G3 infected in human TZM-b1 cells assessed as inhibition of viral infection after 2 days postinfection by luciferase reporter gene assay; type: functional, organism-based; conditions: Human immunodeficiency virus 1, CAP.2.00.G3, TZM-b1, 48 h; procedure, shortened: as §1
[20] = test system: Human immunodeficiency virus 1; assay: Antiviral activity against HIV1 Q461.e2 infected in human TZM-b1 cells assessed as inhibition of viral infection after 2 days postinfection by luciferase reporter gene assay; type: functional, organism-based; conditions: Human immunodeficiency virus 1, Q461.e2, TZM-b1, 48 h; procedure, shortened: as §1
[21] = Cytotoxicity against human TZM-bl cells after 2 days by trypan blue exclusion assay; type: cell-based; conditions: 48 h
[22] = test system: Human immunodeficiency virus 1; assay: Antiviral activity against HIV1 NL4-3 infected in human TZM-b1 cells assessed as inhibition of viral infection after 2 days postinfection by luciferase reporter gene assay; type: functional, organism-based; conditions: Human immunodeficiency virus 1, NL4-3, TZM-b1, 48 h; procedure, shortened: as §1
[23] = test system: Human immunodeficiency virus 1; assay: Antiviral activity against HIV1 RHPA4259.7 infected in human TZM-b1 cells assessed as inhibition of viral infection after 2 days postinfection by luciferase reporter gene assay; type: functional, organism-based; conditions: Human immunodeficiency virus 1, RHPA4259.7, TZM-b1, 48 h; procedure, shortened: as §1
[24] = test system: Human immunodeficiency virus 1; assay: Antiviral activity against HIV1 Q769.d22 infected in human TZM-b1 cells assessed as inhibition of viral infection after 2 days postinfection by luciferase reporter gene assay; type: functional, organism-based; conditions: Human immunodeficiency virus 1, Q769.d22, TZM-b1, 48 h; procedure, shortened: as §1
[25] = test system: Human immunodeficiency virus 1; assay: Antiviral activity against HIV1 Q23.71 infected in human TZM-b1 cells assessed as inhibition of viral infection after 2 days postinfection by luciferase reporter gene assay; type: functional, organism-based; conditions: Human immunodeficiency virus 1, Q23.71, TZM-b1, 48 h; procedure, shortened: as §1
[26] = test system: Human immunodeficiency virus 1; assay: Antiviral activity against HIV1 Du123.6 infected in human TZM-b1 cells assessed as inhibition of viral infection after 2 days postinfection by luciferase reporter gene assay; type: functional, organism-based; conditions: Human immunodeficiency virus 1, Du123.6, TZM-b1, 48 h; procedure, shortened: as §1
[27] = test system: Human immunodeficiency virus 1; assay: Antiviral activity against HIV1 ZM197M.PB7 infected in human TZM-b1 cells assessed as inhibition of viral infection after 2 days postinfection by luciferase reporter gene assay; type: functional, organism-based; conditions: Human immunodeficiency virus 1, ZM197M.PB7, TZM-b1, 48 h; procedure, shortened: as §1
[28] = test system: Human immunodeficiency virus 1; assay: Inhibition of V3-speciifc monoclonal antibody […] binding to HIV1 Ba-L gp120 by ELISA-based competitive binding assay
[29] = test system: Human immunodeficiency virus 1; assay: Inhibition of V3-speciifc monoclonal antibody 39F binding to HIV1 3B gp120 by ELISA-based competitive binding assay
[30] = test system: Human immunodeficiency virus 1; assay: Inhibition of V3-speciifc monoclonal antibody 447-52 binding to HIV1 Ba-L gp120 by ELISA-based competitive binding assay
HOS [31] = assay: Inhibition of HIV1 Ba-L gp120/CD4 complex binding to CCR5 expressing HOS cells at 5 µg/ml after 1 hr by competitive binding assay; conditions: Human immunodeficiency virus 1
[32] = Ratio of inhibition of HIV1 […] envelope glycoprotein 120-mediated membrane fusion to inhibition of HIV1 (isolate YU2) envelope glycoprotein 120-mediated membrane fusion
HOS [33] = assay: Inhibition of HIV1 3B gp120/CD4 complex binding to CCR5 expressing HOS cells at […] after 1 hr by competitive binding assay; type: cell-based; conditions: Human immunodeficiency virus 1
Procedure, shortened: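 HOS.CCR5 cells were plated on poly-D-lysine and held overnight at 37°C. Soluble CD4 (4.5 nM) was premixed 1:1 with gp120 (Ba-L or IIIB) for 15 min at room temperature. The complex was added to cells with compound at 5 µg/ml for 1 h at 37°C. Bound gp120 was detected with FITC anti-gp120 (1 h), washed three times in PBS, and read by fluorescence at 490/520 nm.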

[34] = test system: Human immunodeficiency virus 1; assay: Inhibition of V3-speciifc monoclonal antibody 447-52D binding to HIV1 3B gp120 by ELISA-based competitive binding assay
[35] = target: Envelope glycoprotein gp160 (Human immunodeficiency virus type 1 group M subtype B (isolate YU-2)(HIV-1)) (UniProt P35961); assay: Inhibition of HIV1 (isolate YU2) envelope glycoprotein 120-mediated membrane fusion between virus-transfected african green monkey COS cells and human TZM-bl cells by luciferase-based cell-cell fusion assay in presence of IC9564; conditions: Human immunodeficiency virus type 1 (isolate YU2)
Envelope glycoprotein gp160 (Human immunodeficiency virus type 1 group M subtype B (isolate YU-2)(HIV-1)), sequence (P35961 whole entry, the tested form may be a part): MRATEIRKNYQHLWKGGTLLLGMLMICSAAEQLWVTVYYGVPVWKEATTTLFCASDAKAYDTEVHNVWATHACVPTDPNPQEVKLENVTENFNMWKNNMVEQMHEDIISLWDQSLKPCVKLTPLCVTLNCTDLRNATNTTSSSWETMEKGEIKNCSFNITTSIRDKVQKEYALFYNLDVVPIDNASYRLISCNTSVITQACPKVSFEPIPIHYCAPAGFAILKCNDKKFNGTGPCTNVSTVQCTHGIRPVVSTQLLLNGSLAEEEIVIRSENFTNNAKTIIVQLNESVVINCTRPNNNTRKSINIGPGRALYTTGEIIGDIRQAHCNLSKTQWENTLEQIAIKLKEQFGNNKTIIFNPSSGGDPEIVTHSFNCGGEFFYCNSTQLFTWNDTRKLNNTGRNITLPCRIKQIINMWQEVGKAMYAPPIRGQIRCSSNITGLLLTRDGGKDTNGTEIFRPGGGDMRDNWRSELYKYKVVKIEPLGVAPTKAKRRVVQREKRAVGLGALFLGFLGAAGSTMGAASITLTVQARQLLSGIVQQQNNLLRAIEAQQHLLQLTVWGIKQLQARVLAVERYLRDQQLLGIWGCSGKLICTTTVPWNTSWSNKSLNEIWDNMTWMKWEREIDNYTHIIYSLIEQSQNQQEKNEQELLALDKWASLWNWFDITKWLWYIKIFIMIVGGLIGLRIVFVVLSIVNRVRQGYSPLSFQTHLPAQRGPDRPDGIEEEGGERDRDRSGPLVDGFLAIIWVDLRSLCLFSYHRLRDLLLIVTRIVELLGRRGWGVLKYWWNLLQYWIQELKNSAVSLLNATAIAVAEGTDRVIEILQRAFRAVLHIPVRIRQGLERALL

C=C(C)[C@@H]1CC[C@]2(C(=O)NCCCCCCCNC(C)=O)CC[C@]3(C)[C@H](CC[C@@H]4[C@@]5(C)CC[C@H](O)C(C)(C)[C@@H]5CC[C@]43C)[C@@H]12
IC50 [1]: 190 nM
Activity [2]: Non-toxic
IC50 [3]: 48 nM
IC50 [4]: 220 nM
IC50 [5]: 400 nM
IC50 [6]: 140 nM
IC50 [7]: 1030 nM
IC50 [8]: 850 nM
IC50 [9]: 450 nM
IC50 [10]: 790 nM
IC50 [11]: 390 nM
IC50 [12]: 1050 nM
IC50 [13]: 400 nM
IC50 [14]: 280 nM
IC50 [15]: 310 nM
IC50 [16]: 170 nM
IC50 [17]: 340 nM
IC50 [18]: 70 nM
IC50 [19]: 140 nM
IC50 [20]: 380 nM
IC50 [21]: > 50000 nM
IC50 [22]: 110 nM
IC50 [23]: 640 nM
IC50 [24]: 3700 nM
IC50 [25]: 450 nM
IC50 [26]: 80 nM
IC50 [27]: 90 nM

C=C(C)[C@@H]1CC[C@]2(C(=O)NCCCCCCCC(=O)N[C@@H](CC(C)C)[C@H](O)CC(=O)O)CC[C@]3(C)[C@H](CC[C@@H]4[C@@]5(C)CC[C@H](O)C(C)(C)[C@@H]5CC[C@]43C)[C@@H]12
IC50 [1]: 810 nM
Activity [2]: Non-toxic
IC50 [3]: 70 nM
IC50 [4]: 210 nM
IC50 [5]: 810 nM
IC50 [6]: 390 nM
inhibition [28]: inactive
IC50 [7]: 7300 nM
IC50 [8]: 1070 nM
IC50 [9]: 670 nM
inhibition [29]: Dose-dependent effect
IC50 [10]: 750 nM
IC50 [11]: 810 nM
IC50 [12]: 1260 nM
IC50 [13]: 1210 nM
inhibition [30]: Active
inhibition (HOS [31]): Active
IC50 [14]: 250 nM
IC50 [15]: 620 nM
IC50 [16]: 650 nM
IC50 [17]: 750 nM
IC50 [18]: 80 nM
IC50 [19]: 80 nM
IC50 [20]: 310 nM
IC50 [21]: > 50000 nM
Ratio [32]: 30
IC50 [22]: 100 nM
IC50 [23]: 820 nM
inhibition (HOS [33]): Active
IC50 [24]: 4070 nM
IC50 [25]: 1610 nM
IC50 [26]: 90 nM
inhibition [34]: Dose-dependent effect
IC50 [27]: 90 nM

enfuvirtide
IC50 [1]: 450 nM
Activity [2]: Non-toxic
IC50 [3]: 2670 nM
IC50 [4]: 1020 nM
IC50 [5]: 90 nM
IC50 [8]: 1110 nM
IC50 [9]: 1450 nM
IC50 [10]: 1670 nM
IC50 [11]: 2450 nM
IC50 [12]: 2230 nM
IC50 [13]: 1830 nM
IC50 [14]: 1010 nM
IC50 [15]: 780 nM
IC50 [16]: 560 nM
IC50 [17]: 710 nM
IC50 [19]: 2230 nM
IC50 [20]: 1740 nM
IC50 [21]: > 50000 nM
IC50 [22]: 1910 nM
IC50 [23]: 760 nM
IC50 [24]: 2230 nM
IC50 [25]: 910 nM
IC50 [26]: 330 nM
IC50 [27]: 2230 nM

Cc1ccc(-c2ccc3c(c2)C=C(C(=O)Nc2ccc(C[N+](C)(C)C4CCOCC4)cc2)CCC3)cc1
Activity [35]: 0.053 ng/mL
